# High-throughput results (PubChem BioAssay)
# proCasp3 act: procaspase-3 (human) activation; recombinant procaspase-3 D3A, Ac-DEVD-pNA absorbance 405 nm; 330,000 compounds, 0.11% hits; activation, % at 8.5 µM;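 active = activation above the mean of all tested compounds plus 3 SD, cut at about 21% in these data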
#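 assay system = Procaspase-3 D3A mutant | signal = absorbance at 405 nm, 0 and 120 min | times = 1 h preincubation plus 2 h reaction at 25 °C | repeats = single replicate | read-out = % activation between DMSO and enzyme-spiked controls | medium = Zinc-free HEPES saline buffer with Triton X-100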
# LYPLA2 counter: counter-screen for PME1 inhibitors: inhibitors of human LYPLA2; AID 2177; inhibition, % at 5.9 µM; recombinant LYPLA2, FP-Rh probe fluorescence polarization; O95372; 320,000 compounds, 0.38% hits;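 active = inhibition above the screen-wide mean plus 3 SD, limit set per campaign, cut at about 26% in these data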
# Target sequence (O95372 whole entry, looked up): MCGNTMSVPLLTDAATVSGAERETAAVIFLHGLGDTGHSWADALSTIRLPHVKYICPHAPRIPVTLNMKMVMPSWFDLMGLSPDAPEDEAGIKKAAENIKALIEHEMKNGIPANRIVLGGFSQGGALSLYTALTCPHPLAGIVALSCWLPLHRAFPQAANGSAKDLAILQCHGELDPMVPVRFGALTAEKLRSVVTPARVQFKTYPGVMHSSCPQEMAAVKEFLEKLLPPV
# LYPLA1 counter: LYPLA1 (human) inhibition in PME1 counter-screen; O75608; recombinant LYPLA1, FP-Rh probe fluorescence polarization; inhibition, % at 5.9 µM; 320,000 compounds, 0.16% hits;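 active = inhibition above the mean of all tested compounds plus 3 SD, set per campaign, cut at about 14% in these data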;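 also: inhibitors block serine hydrolase probe labeling of LYPLA1 so polarization falls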
# Target sequence (O75608 whole entry, looked up): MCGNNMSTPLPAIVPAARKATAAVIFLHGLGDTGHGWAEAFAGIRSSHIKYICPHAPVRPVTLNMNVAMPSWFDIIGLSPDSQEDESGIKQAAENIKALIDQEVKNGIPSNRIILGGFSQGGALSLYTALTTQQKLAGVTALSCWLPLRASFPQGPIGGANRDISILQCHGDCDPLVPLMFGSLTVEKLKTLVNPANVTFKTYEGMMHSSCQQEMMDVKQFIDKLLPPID
# procasp7 counter: activates human procaspase-7, counter-screen for procaspase-3 activators | 330,000 compounds, 0.093% hits | activation, % at 8.5 µM | P55210 | recombinant procaspase-7, Ac-DEVD-pNA absorbance 405 nm; D23A/D198A/D206A triple mutant, cannot self-cleave; scale: DMSO 0, 5 µM enzyme 100;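 active = percent activation above the screen-wide mean plus 3 SD, cut at about 25% in these data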
#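 Assay system: Uncleavable procaspase-7 mutant enzyme | Input: 2 µM procaspase-7 mutant as dispensed | Timing: 1 h compound preincubation, 2 h substrate cleavage, 25 °C | Repeats: One well per compound | Control set: DMSO wells as 0%, DMSO with 5 µM added PC-7 as 100% | Technique: Epi-absorbance of released pNA at 405 nm, two timepoints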
# PREPL inh: inhibits the human prolyl oligopeptidase-like enzyme; inhibition, % at 5.96 µM; 320,000 compounds, 0.68% hits; recombinant PREPL, fluorescence polarization activity-based probe; Q4J6C6
# PREPL inh cf: confirmation of human PREPL enzyme inhibitors; shares compounds with PREPL inh; recombinant PREPL, fluorescence polarization activity probe; inhibition, % at 5.96 µM; 2,000 compounds, 67% hits
# Numbers stand for hits; . = inactive; / = no result shown. In the library only some 1% were active in any assay of this set; here they are far more common. Rule as the data show it, unless noted: active = inhibition above about 43%; inactive = the rest.
SMILES,proCasp3 act,LYPLA2 counter,LYPLA1 counter,procasp7 counter,PREPL inh,PREPL inh cf
Cc1cc(C)nc(N(C#N)S(=O)(=O)c2ccccc2Cl)n1,.,.,.,.,.,/
Cc1cccc(NC(=O)C(C)Oc2ccccc2C)n1 (stereo not given),.,.,.,.,.,/
NC1=NC[C@@H](Cc2ccc(O)cc2)N1CCc1cccc(F)c1,.,.,.,.,.,/
CC(C)N1CCN(c2ccc(OC[C@H]3CO[C@](Cn4cncn4)(c4ccc(Cl)cc4Cl)O3)cc2)CC1,.,.,.,.,57,46
O=C(C[C@H]1C/C=C\C[C@@H](Cc2ccc(F)cc2)C(=O)OC[C@H]2CCCN2C1=O)NCCO,.,/,/,.,47,48
Nc1ccc(N(c2ccccc2)c2ccc(N)cc2)cc1,.,.,.,.,48,.
CC(c1ccccc1)N1C(=O)C2C3C=CC(C4CC34)C2C1=O (stereo not given),.,.,.,.,.,/
COc1cc(/C=C2/NC(=O)NC2=O)ccc1OCC(=O)Nc1ccc(F)cc1,.,.,.,.,87,.
CCOC(=O)C(NC(=O)c1ccc(F)cc1)(Nc1sc2c(c1C(N)=O)CCC2)C(F)(F)F (stereo not given),.,.,.,.,.,/
C(=Nc1ccc(Nc2ccccc2)cc1)c1ccc2ccccc2c1,.,.,.,.,95,.
CNC(=S)N1N=C(c2ccc(Br)cc2)CC1c1ccc(N(C)C)cc1 (stereo not given),.,.,.,.,48,50
Cc1cc(C)c2c(N)c(-c3nc4ccccc4[nH]3)sc2n1,.,.,.,.,78,.
Cc1c(NC(=O)c2c(N)n(-c3ccccc3)c3nc4ccccc4nc23)c(=O)n(-c2ccccc2)n1C,.,.,.,.,.,/
CCOC(=O)N1CCN(c2ncnc3c2[nH]c2ccc(OC)cc23)CC1,.,.,.,.,.,/
COc1cc2c(C#N)c(N3CCN(C)CC3)nc(N)c2c(N)n1,.,.,.,.,45,.
C[C@H](CO)N1C[C@H](C)[C@H](CN(C)Cc2ccccc2)Oc2c(NC(=O)Nc3ccc(F)cc3)cccc2C1=O,.,/,/,.,53,55
O=C1CC(C(=O)Nc2ccc(Cl)cc2)S/C(=N\N=C\c2ccco2)N1 (stereo not given),.,.,.,.,.,/
C[C@H](CO)N1C[C@H](C)[C@@H](CN(C)S(C)(=O)=O)Oc2c(NC(=O)Cc3ccccc3)cccc2C1=O,.,/,/,.,.,/
O=C1NC(Cc2c[nH]c3ccccc23)C(=O)N1CCOc1ccc(F)cc1 (stereo not given),.,.,.,.,.,/
CC1(C)N=C(N)N=C(N)N1c1ccc(Oc2ccc(Cl)cc2)c(Cl)c1,.,.,.,.,55,52
CN(Cc1cccc(Cl)c1Cl)C(=O)c1cccc(S(=O)(=O)N2CCN(Cc3ccccc3)CC2)c1,.,.,.,.,.,/
Nc1cc(-c2ccccc2)nn1Cc1ccc(Cl)cc1,.,.,.,.,.,/
CCOC(=O)N1CCN(c2ncnc3c2[nH]c2ccc(F)cc23)CC1,.,.,.,.,.,/
Cc1ccc(NC(=S)NNC(=O)Cn2nc([N+](=O)[O-])cc2C)cc1,.,.,.,.,.,/
O=C(Nc1ccc(N2CCCC2)cc1)c1cccc(-c2cc3ccccc3oc2=O)c1,.,.,.,.,.,/
SMILES,proCasp3 act,LYPLA2 counter,LYPLA1 counter,procasp7 counter,PREPL inh,PREPL inh cf
CCc1c(O)nc(SCc2ccc(F)cc2)[nH]c1=O,.,.,.,.,.,/
Cc1cc(C[n+]2ccccc2)c2nsnc2c1,.,.,.,.,.,/
Cc1ccc(NC(=O)Cn2cnc3c(cnn3C(C)(C)C)c2=O)cc1,.,.,.,.,.,/
C[C@@H](CN1CCC[C@H]1CN1C(N)=NC[C@@H]1Cc1ccccc1)N1C[C@@H](Cc2ccccc2)N(CCc2ccc(Cl)c(Cl)c2)C1=N,.,/,/,.,46,.
Nc1nn(-c2ccccc2)c(N)c1N=Nc1ccccc1F,.,.,.,.,54,56
C=CCC[C@@H](Cc1ccc(F)cc1)C(=O)OC[C@@H]1CCCN1C(=O)[C@H](CC=C)CC(=O)N[C@H](CO)Cc1ccccc1,.,/,/,.,44,.
COc1ccc(/C=C2\SC(=S)N(CCC(=O)Nc3cccc(O)c3)C2=O)cc1OC,.,.,.,.,.,/
Cc1ccc(C(=O)Nc2ccc(Br)cc2)cc1S(=O)(=O)Nc1ccccn1,.,.,.,.,43,.
